Data: ChEMBL document CHEMBL4513216, “Probing the Open Global Health Chemical Diversity Library for Multistage-Active Starting Points for Next-Generation Antimalarials” (ACS Infect Dis, 2020)

experiment: Toxicity liver stage against HepG2, at 10uM; format: cell-based; set-up: test concentration 10 uM, cell line HepG2-A16-CD81EGFP; details: human, HepG2-A16-CD81EGFP cells; read-out: INHIBITION
Procedure, shortened: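 Uninfected HepG2-A16-CD81EGFP cells, 3 × 10^3 per well, 1536-well, plated on prespotted compound at 10 μM final, parasite-free screening media added to match infected plates; puromycin 10 μM positive, DMSO 0.5% negative; run in parallel with 48 h PbLuc assay at 37 °C, 5% CO2; viability by CellTiter-Glo luminescence, normalized to controls.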

Structure (SMILES) | cytotoxicity at 10 µM [%]
Cc1ccc(C2COCCN2C(=O)c2ccc(C)s2)o1 (stereo not given) | -3.9
CC1(C(=O)NCCN2CCCCC2)CCCN1C(=O)c1ccccc1 (stereo not given) | -6.44
CCCS(=O)(=O)N1C[C@@H]2C[C@H](C(=O)N3CCCC3)[C@H](C1)O2 | -6.28
CCOC(=O)c1ccc(CNC(=O)c2ccc(C)nc2)o1 | 10.6
CCc1nnc(Nc2cccc(C3CCN(C(=O)CO)CC3)n2)s1 | -3.86
O=C(NCc1cc(N2CCOCC2)ncn1)c1cccc(CO)n1 | -7.76
O=C(O)c1ncccc1N1CCCCC1 | 4.19
CCOC1CCN(C(=O)CN(C)c2cnccn2)CC1 | -6.07
Cc1ccc(-c2noc(CN3CCC(c4ccn[nH]4)CC3)n2)cc1 | 12.6
O=C(N1CCCC1)N1CC[C@H]2OCC[C@@]2(COc2ncccc2F)C1 | -151
CC(C)(C)OC(=O)N1CCC(C(=O)NCc2ccccc2)C1 (stereo not given) | 17.7
CCNc1ncc(C(=O)NCCNc2ccncc2C)cn1 | -6.83
CN(CC1CCCCO1)c1ncnc2cc(F)ccc12 (stereo not given) | -2.15
Cc1ncsc1C(=O)N1CCCC(c2noc(C(C)C)n2)C1 (stereo not given) | -2.04
O=C(c1cnc(-c2ccccc2)s1)N1CCC2(CC1)OCCO2 | 2.42
Cc1nn(C)c2nc(NCCCN3CCCC(C(N)=O)C3)sc12 (stereo not given) | -9.8
COc1cc(C(=O)N2CCCS2(=O)=O)cc(Cl)c1OC | 2.31
Cc1cnc(CN(C)C2CCN(CCCc3ccccc3)C2)o1 (stereo not given) | -4.02
CC(=O)N1CCN(Cc2ccco2)CC2(CC(=O)N(C)C2)C1 (stereo not given) | -3.81
O=C(CCc1cc2n(n1)CCCNC2)N1CCN(C2CCCC2)C(=O)C1 | 2.68
COc1nonc1NCn1nc(C)cc1C | -15
COc1ccc(CN2CCCCC2Cn2nc(C)nc2C)cc1F (stereo not given) | -15

Structure (SMILES) | cytotoxicity at 10 µM [%]
Cc1ccc(CNC2(Cc3cc(-c4cccc(O)c4)on3)COC2)o1 | -0.873
O=C(CN1CCCC1c1nc(-c2ccccn2)no1)N1CCNCC1 (stereo not given) | 9.28
N#CC1(NC(=O)c2ccc(F)c(Br)c2)CCSC1 (stereo not given) | -7.08
CC(=O)N(Cc1ncc(C)o1)C1CCN(CCc2cccs2)C1 (stereo not given) | -8.85
Cc1cc(CN2CC[C@H]3C[C@H](c4nccs4)O[C@@H]3C2)no1 | 3.22
COCCNC(=O)[C@@H]1C[C@@H]2CCN(c3ncccn3)C[C@H]2O1 | -2.48
Cc1ocnc1C(=O)N1CCC2(CC1)c1nc[nH]c1CCN2CC(C)C | -11.4
Cc1cccc2[nH]c(C3CCN(C(=O)c4cnc[nH]c4=O)CC3)nc12 | 2.75
Cc1nc(N2CCCCC2)ncc1-c1cc(O)nc(N2CCCCC2)n1 | 11.8
Cc1ccccc1-n1cnnc1SCC(=O)NCC1CCCO1 (stereo not given) | -1.15
CN1CCC(N(CCc2ccccc2)C(=O)c2cc[nH]c2)CC1 | -1.14
COc1ccc(S(=O)(=O)C(C)C(=O)NCCOc2cccc(C)c2)cc1 (stereo not given) | -2.24
CCn1cc(NC(=O)NCC(O)CN2CCCCC2)cn1 (stereo not given) | 3.75
CNc1ncc(C(=O)N2CCC3(CC2)Nc2ccccc2NC3=O)cn1 | 1.02
CC(C)CN1CCC(NC(C)c2ccccc2-n2cccn2)CC1 (stereo not given) | 1.06
Cc1ccc(-n2nnc(CC(=O)N3CCN(C4CC4)CC3)c2C)cc1 | -8.06
CN1CCN(Cc2cn3c(n2)CN(Cc2cccnc2)CC3)CC1 | 5.25
Cc1[nH]/c(=N\C(=O)c2csc(NC3CC3)n2)sc1C | 37.4
Cc1nnc(CSc2ccccn2)o1 | 14.3
COCC(=O)N1CCc2nc(-c3cnccn3)nc(O)c2C1 | 27.7
CN(Cc1nnc(C2CC2)n1C)C1CCN(Cc2nccn2C)C1 (stereo not given) | -8.22
CO[C@@H]1CCN(Cc2cnn(C)c2)[C@@H]2CN(Cc3ccco3)C[C@@H]21 | -12.5

Structure (SMILES) | cytotoxicity at 10 µM [%]
O[C@@H]1CC(CNCc2ccc(F)cc2)(COc2cccnc2)C[C@@H]1O (stereo not given in full) | -10.8
CC1CCN(CCNC(=O)c2scnc2Cl)CC1 | -4.2
CC(Cn1cccn1)NC(=O)Cc1cccs1 (stereo not given) | 4.93
Cn1nccc1-c1ccc2nc(C3CCN(CCO)CC3)nn2c1 | -14.1
O=C(NCc1ccco1)c1cccc(CN2CCCC2CO)c1 (stereo not given) | -3.13
O=C(NCC(=O)N1CCN(c2ccccc2)CC1)c1sccc1C1CC1 | -151
CN1CCCC(Cc2cncc(Br)c2)CC1 (stereo not given) | -5.95
CC(C)n1nccc1NC(=O)CN1CCc2sccc2C1 | 0.583
CNC(=O)[C@H]1C[C@H]2OCC[C@H]2N(Cc2cccc3ccccc23)C1 | 7.67
Cc1ccc(C(CNC(=O)Nc2cn[nH]c2)N2CCOCC2)o1 (stereo not given) | -24.8
COCCN1CCOCC2(CCCN(Cc3cccc(F)c3)C2)C1 (stereo not given) | 0.346
NC(=O)CN1CCC(NCc2cc(C(F)(F)F)ccc2Cl)CC1 | -3.01
COc1ccccc1CNC(Cc1cccs1)c1nc(C)cs1 (stereo not given) | -6.12
Cc1nn(C)cc1-c1cc(C(=O)N2CCc3ncc(Cl)cc3C2)no1 | 1.18
COc1cc(CCC(=O)NC(C)C)ccc1OCC(F)(F)F | -4.24
CC(C)c1cc(C(=O)N2C[C@@H]3CC[C@H]2CN(Cc2cccnc2)C3)no1 | 2.55
CN(Cc1cnn(C)c1)CC(O)c1ccc2c(c1)OCO2 (stereo not given) | -9.98
CCN(Cc1ccc(N(C)C)cc1)S(=O)(=O)c1cc(Br)ccc1OC | 5.12
O=C(Nc1cnc(Oc2ccccc2F)nc1)C1CC1 | 0.0701
COc1ccc(OC)c(C2c3c(n[nH]c3C)N=C3COC(=O)C32)c1 (stereo not given) | -11.3
Oc1ccc(C2Nc3ccccc3C3=NCCCN32)cc1 (stereo not given) | -39.1
N#Cc1ccc(F)c(CN2CCNC(=O)C2c2cccs2)c1 (stereo not given) | 11.5

Structure (SMILES) | cytotoxicity at 10 µM [%]
CC(C)Oc1cccc(C(=O)C2CCCN(C(=O)c3ncn[nH]3)C2)c1 (stereo not given) | -7.53
Cc1ccc(C)c(CSc2nnc(C(N)Cc3ccccc3)o2)c1 (stereo not given) | -0.431
Cc1nn(C)c(C)c1NC(=O)CNC(c1ccccc1)C1CCC1 (stereo not given) | 1.44
CCN1CCC2(CC1)OCCN2C(=O)c1cc(Cl)c(OC)c(Cl)c1 | 9.31
Cc1ccc(NC2CCN(C(=O)c3sccc3C3CC3)CC2)nn1 | -4.51
CC(CNC(=O)Nc1ccc(N(C)C)nc1)Cn1cccn1 (stereo not given) | 6.95
CCn1cc2[nH]c(OC)c(CNC(=O)CCC3CCCC3)cc-2c1=O | -3.28
Cc1ccc(C(=O)NC2CCCN(C)C2)c(=O)[nH]1 (stereo not given) | -6.96
CC(=O)N1CCC(n2ccc(-c3cnc(NCC(C)C)nc3)n2)CC1 | -9.13
Cc1ccccc1C(=O)N1CC[C@@H](N2CCC(O)CC2)[C@H](O)C1 | 2.94
COCCCNC(=O)CN(C)C(=O)c1ccccc1O | -7.04
O=C(c1cnccn1)N1CCOC2(CCN(Cc3ccsc3)CC2)C1 | -4.45
CNC(=O)c1sccc1S(=O)(=O)Nc1ccc(C)cc1 | 11.4
Cc1ncc2c(n1)CN(Cc1nc(-c3ccsc3)no1)CC2 | -1.33
CCOCc1ccccc1NC(=O)NC1CCN(C(=O)OCC)CC1 | -14.5
c1ncn(CC2CCCCN2Cc2noc(C3CC3)n2)n1 (stereo not given) | -0.935
Cn1nc(C2CCCNC2)c2c(C(=O)NC3CC3)cc(C3CC3)nc21 (stereo not given) | 14.5
Cn1nc(N2CCCC(C(=O)Nc3nc4ccccc4s3)C2)ccc1=O (stereo not given) | 27.6
CN(C)c1ncccc1CNC(=O)NCc1ccco1 | -3.26
Cc1ccoc1C(=O)NC(CC(C)C)C(=O)N1CCC(CO)CC1 (stereo not given) | 0.794
CN(C)c1ccc(NC(=O)N2CCCC2c2ccsc2)cn1 (stereo not given) | -7.81
Cc1cccc(C(=O)N2C[C@@H]3CCN(c4cccnc4)C[C@@H]3C2)c1 | 3.76

Structure (SMILES) | cytotoxicity at 10 µM [%]
Cc1nnc(N2C[C@H](C(=O)NCc3ccco3)[C@@H]3CCO[C@@H]3C2)s1 | 8.5
CCn1nc(CC(C)C)cc1C(=O)N1CCC(n2cnnc2)CC1 | -7.71
Cn1c(CCN2CCN(CCc3ccccc3)CC2)nc2ccccc21 | -43.7
COCCN1CC(C(=O)NCc2ccc(C)s2)CC1=O (stereo not given) | 5.27
CC(C)CS(=O)(=O)N1C[C@@H]2C[C@H](C(=O)Nc3cccnc3)[C@H](C1)O2 | -1.55
CN(C)CCN1CCCC12CCN(C(=O)c1ccoc1)CC2 | -1.83
Cc1cc(F)ccc1OC1(C(=O)O)CCN(Cc2cccnc2)CC1 | 1.87
CCN(C)c1nccc(N2CCN[C@H]3CS(=O)(=O)C[C@H]32)n1 | 7.85
CCC(C)NC(=O)c1ccc(CNC(=O)CC(C)(C)C)cc1 (stereo not given) | 10
O=C1CN([C@@H]2CC[C@@H](NS(=O)(=O)c3ccccc3F)[C@H]2O)CCN1 | 1.06
Cc1noc([C@]23COC[C@H]2CN(S(=O)(=O)C2CC2)C3)n1 | 8.1
COc1ccc(CN2C[C@@H](OCc3csc(C)n3)[C@H]3COC[C@H]32)cc1 | -17.3
Cn1cccc1C(=O)N1C[C@@H](OCc2ccncc2)[C@@H]2OCCC[C@@H]21 | 2.32
O=C(c1ccc(O)nc1)N1CCC(Nc2cccnn2)CC1 | -8.83
CCc1ncc2c(n1)CN(c1nccc(C3CCCC3)n1)C2 | -1.16
COc1cccc(S(=O)(=O)CCNC(C)Cn2cccn2)c1 (stereo not given) | -3.34
O=C(NCCc1csc(-c2ncccn2)n1)c1cnn2c1CCCC2 | -3.88
Cn1cc(Cl)cc1C(=O)N1CCCN(Cc2cccs2)CC1 | -5.82
Cc1ccc(C(C)NC(=O)CSCC(N)=O)cc1 (stereo not given) | 3.37
Cc1nc(-c2ccc(S(=O)(=O)N3CCCCC3)cc2)co1 | -2.5
CC(C)n1nccc1CN1Cc2nccn2CC1c1ccccc1 (stereo not given) | 5.38
COc1ccc(Cl)cc1C(C(=O)O)N(C)Cc1ccon1 (stereo not given) | -5.92
